Results as given in ChEMBL document CHEMBL3351588, “Design, synthesis and biological evaluation of N-alkyl or aryl substituted isoindigo derivatives as potential dual cyclin-dependent kinase 2 (CDK2)/glycogen synthase kinase 3β (GSK-3β) phosphorylation inhibitors” (Eur J Med Chem, 2014).

What was measured:
K562 [1] = test: Induction of apoptosis in human K562 cells assessed as necrotic cells level at 20 uM after 48 hrs by Annexin V-FITC/propidium iodide staining based flow cytometry (reference value: 0.01%); format: functional
Method in brief: (§1)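 K562 cells exposed for 24 h or 48 h to 0, 5.0, 10.0, 15.0, 20.0 or 30.0 µM; vehicle DMSO 0.5% v/v. Cells stained with FITC-Annexin V, then counterstained with PI, and analysed by FACScan flow cytometry. Quadrants: Annexin V−/PI− viable; Annexin V+/PI− early apoptotic; Annexin V+/PI+ late apoptotic/necrotic.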

K562 [2] = test: Induction of apoptosis in human K562 cells assessed as viable cells level at 10 uM after 24 hrs by Annexin V-FITC/propidium iodide staining based flow cytometry (reference value: 97.64%); format: functional; method in brief: as §1
MGC-803 = test: Cytotoxicity against human MGC803 cells after 48 hrs by SRB assay; format: functional, cell-based; conditions: MGC-803, 48 h
Method in brief: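 Cells seeded at 5 × 10³ per well and allowed to attach for 12 h, then exposed to a range of drug concentrations in their own medium for 48 h. Fixed with ice-cold TCA for 1 h at 4 °C, washed, then stained with 0.4% SRB for 30 min at room temperature. IC50 is the mean of three independent experiments.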

K562 [3] = test: Induction of apoptosis in human K562 cells assessed as late apoptotic cells level at 5 uM after 48 hrs by Annexin V-FITC/propidium iodide staining based flow cytometry (reference value: 0.54%); format: functional; method in brief: as §1
K562 [4] = test: Induction of apoptosis in human K562 cells assessed as late apoptotic cells level at 20 uM after 48 hrs by Annexin V-FITC/propidium iodide staining based flow cytometry (reference value: 0.54%); format: functional; method in brief: as §1
K562 [5] = test: Induction of apoptosis in human K562 cells assessed as late apoptotic cells level at 5 uM after 24 hrs by Annexin V-FITC/propidium iodide staining based flow cytometry (reference value: 0.79%); format: functional; method in brief: as §1
K562 [6] = test: Induction of apoptosis in human K562 cells assessed as viable cells level at 15 uM after 48 hrs by Annexin V-FITC/propidium iodide staining based flow cytometry (reference value: 99.21%); format: functional; method in brief: as §1
K562 [7] = test: Reduction in cyclin A protein expression in human K562 cells at 5 to 30 uM after 24 hrs by Western blotting method; format: functional, cell-based
K562 [8] = test: Induction of apoptosis in human K562 cells assessed as necrotic cells level at 10 uM after 24 hrs by Annexin V-FITC/propidium iodide staining based flow cytometry (reference value: 0.0%); format: functional; method in brief: as §1
K562 [9] = test: Induction of apoptosis in human K562 cells assessed as viable cells level at 10 uM after 48 hrs by Annexin V-FITC/propidium iodide staining based flow cytometry (reference value: 99.21%); format: functional; method in brief: as §1
K562 [10] = test: Induction of apoptosis in human K562 cells assessed as viable cells level at 30 uM after 24 hrs by Annexin V-FITC/propidium iodide staining based flow cytometry (reference value: 97.64%); format: functional; method in brief: as §1
K562 [11] = test: Induction of apoptosis in human K562 cells assessed as necrotic cells level at 5 uM after 24 hrs by Annexin V-FITC/propidium iodide staining based flow cytometry (reference value: 0.0%); format: functional; method in brief: as §1
K562 [12] = test: Reduction in CDK2 protein expression in human K562 cells at 5 to 30 uM after 24 hrs by Western blotting method; format: functional, cell-based
K562 [13] = test: Induction of cell cycle arrest in human K562 cells assessed as accumulation at S phase at 10 uM after 24 hrs by propidium iodide staining based flow cytometry (reference value: 44.90%); format: functional

Work on COc1ccc(N2C(=O)/C(=C3/C(=O)Nc4ccccc43)c3ccccc32)cc1 yielded an Activity (K562 [1]) of 0.51%, an Activity (K562 [2]) of 93.14% and an IC50 (MGC-803) of 122 µM. For the same compound, the Activity (K562 [3]) was 0.76%, the Activity (K562 [4]) was 11.56% and the Activity (K562 [5]) was 1.54%. The Activity (K562 [6]) was 95.68%, the inhibition (K562 [7]) was “Dose-dependent effect” and the Activity (K562 [8]) was 0.01%. It also gave an Activity (K562 [9]) of 96.91%, an Activity (K562 [10]) of 56.98% and an Activity (K562 [11]) of 0%. For the same compound, the inhibition (K562 [12]) was “Dose-dependent effect” and the Activity (K562 [13]) was 50.88%.
